In ChEMBL document CHEMBL2439960, “Pharmacokinetics, metabolism, and in vivo efficacy of the antimalarial natural product bromophycolide A” (ACS Med Chem Lett, 2013):

What was measured:
Plasmodium falciparum [1] = assay: Antiplasmodial activity against chloroquine-sensitive Plasmodium falciparum 3D7 infected in erythrocytes assessed as parasite growth inhibition after 72 hrs by SYBR green I staining-based fluorescence assay; format: functional, organism-based; settings: 3D7, 72 h
Plasmodium berghei = assay: Antimalarial activity against Plasmodium berghei ANKA infected in NMRI mouse assessed as reduction of parasitemia at 10 mg/kg, po qd administered 3 days by flow cytometric analysis; format: functional; parameters: scale not given: the % may be the effect or the level left
[2] = Apparent clearance in Swiss mouse at 50 mg/kg, ip after 1 to 24 hrs by LC-MS/MS analysis; format: ADME, organism-based; parameters: dose 50 mg/kg, route intraperitoneal; settings: in vivo, read-out: CL(app)
Plasmodium falciparum [3] = assay: Antiplasmodial activity against chloroquine-sensitive Plasmodium falciparum MRC-02 assessed as suppression of parasitemia at 50 mg/kg, po by in vivo model study; format: functional
Plasmodium falciparum [4] = assay: Antiplasmodial activity against ring stage of chloroquine-sensitive Plasmodium falciparum MRC-02 infected in human erythrocytes assessed as parasite growth inhibition after 24 hrs by Giemsa staining method; format: functional, organism-based; settings: MRC-02, 24 h
Liver microsomes [5] = assay: Metabolic stability in human liver microsomes assessed as formation of metabolite M2 at 10 uM by LC-MS analysis in presence of NADPH and absence of UDPGA; format: ADME, Microsome
How it was run: (§1)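 Reaction products from S9 or microsomal incubations with NADPH analysed by LC-MS. Runs without UDPGA were checked for hydroxylated (m/z 677) and doubly hydroxylated (m/z 693) species. Runs with UDPGA were checked for a glucuronide (m/z 837).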

[6] = Elimination rate constant in BALB/c mouse at 23 mg/kg, iv after 1 to 24 hrs by LC-MS/MS analysis; format: ADME, organism-based; parameters: dose 23 mg/kg, route intravenous; settings: in vivo
How it was run: (§2)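 Healthy mice given one 23 mg/kg dose, IV or IP. Plasma concentrations plotted as mean ± SD, n=3. Kinetics fitted as a first-order elimination process.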

[7] = Drug metabolism in human liver microsomes at 10 uM after 24 hrs by LC-MS analysis in absence of UDPGA; format: ADME, Microsome; settings: read-out: Drug metabolism
How it was run: (§3)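 Compound incubated with human liver S9 or microsomal fractions for 24 h, extended from 4 h, with NADPH and with or without UDPGA. Loss of parent compound followed over time, sampled at 6 and 24 h. In vitro t1/2 and CLint calculated from the loss.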

[8] = Plasma clearance in BALB/c mouse at 23 mg/kg, iv after 1 to 24 hrs by LC-MS/MS analysis; format: ADME, organism-based; parameters: dose 23 mg/kg, route intravenous; how it was run: as §2
Liver microsomes [9] = assay: Metabolic stability in human liver microsomes assessed as formation of metabolite M5 at 10 uM by LC-MS analysis in presence of UDPGA; format: ADME, Microsome; how it was run: as §1
Liver microsomes [10] = assay: Half life in human liver microsomes at 10 uM after 24 hrs by LC-MS analysis in presence of UDPGA; format: ADME, Microsome; how it was run: as §3
[11] = Metabolic stability in human liver S9 fraction assessed as formation of metabolite M4 at 10 uM by LC-MS analysis in presence of NADPH and absence of UDPGA; format: ADME, subcellular; settings: s9, 10 µM; how it was run: as §1
[12] = Drug degradation in mouse serum at 150 uM after 48 hrs by HPLC analysis; format: ADME, cell-free; settings: read-out: Drug degradation
How it was run: (§4)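 Compound incubated in mouse serum at 37 °C. Remaining compound measured at 24 h and 48 h.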

[13] = Metabolic stability in human liver microsomes assessed as compound remaining at 10 uM after 24 hrs by LC-MS analysis in presence of UDPGA; format: ADME, Microsome; settings: read-out: Stability; how it was run: as §3
[14] = Metabolic stability in human liver S9 fraction assessed as formation of metabolite M2 at 10 uM by LC-MS analysis in presence of NADPH and absence of UDPGA; format: ADME, subcellular; settings: s9, 10 µM; how it was run: as §1
[15] = Drug metabolism in human liver S9 fraction at 10 uM after 24 hrs by LC-MS analysis in presence of UDPGA; format: ADME, subcellular; settings: s9, 24 h; how it was run: as §3
[16] = Initial plasma concentration in BALB/c mouse at 23 mg/kg, iv after 1 to 24 hrs by LC-MS/MS analysis; format: ADME, organism-based; parameters: dose 23 mg/kg, route intravenous; how it was run: as §2
[17] = Metabolic stability in human liver S9 fraction at 10 uM after 24 hrs by LC-MS analysis in absence of S9 enzyme and NADPH; format: ADME, subcellular; settings: s9, 24 h
How it was run: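 Control incubations for the S9 metabolism assay run over 24 h, lacking either the enzyme or NADPH.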

[18] = Metabolic stability in human liver S9 fraction assessed as formation of metabolite M3 at 10 uM by LC-MS analysis in presence of NADPH and absence of UDPGA; format: ADME, subcellular; settings: s9, 10 µM; how it was run: as §1
[19] = Half life in BALB/c mouse at 23 mg/kg, iv after 1 to 24 hrs by LC-MS/MS analysis; format: ADME, organism-based; parameters: dose 23 mg/kg, route intravenous; settings: in vivo; how it was run: as §2
Plasmodium falciparum [20] = assay: Antiplasmodial activity against chloroquine-resistant Plasmodium falciparum Dd2 infected in erythrocytes assessed as parasite growth inhibition after 72 hrs by SYBR green I staining-based fluorescence assay; format: functional, organism-based; settings: Dd2, 72 h
Liver microsomes [21] = assay: Intrinsic clearance in human liver microsomes at 10 uM after 24 hrs by LC-MS analysis in absence of UDPGA; format: ADME, Microsome; how it was run: as §3
Liver [22] = assay: Metabolic stability in human liver S9 fraction at 10 uM after 4 hrs by LC-MS analysis; format: ADME, subcellular; settings: s9, 4 h
How it was run: (§5)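 Initial incubations with the human liver S9 or microsomal fraction lasted 4 h.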

Mus musculus [23] = assay: Toxicity in Swiss Webster mouse at 5 to 10 mg/kg, ip qd administered on day 2 to 5; format: organism-based; parameters: dose 5-10 mg/kg, route intraperitoneal; settings: in vivo
Liver microsomes [24] = assay: Metabolic stability in human liver microsomes assessed as formation of metabolite M1 at 10 uM by LC-MS analysis in presence of NADPH and absence of UDPGA; format: ADME, Microsome; how it was run: as §1
Liver microsomes [25] = assay: Metabolic stability in human liver microsomes at 10 uM after 4 hrs by LC-MS analysis; format: ADME, Microsome; how it was run: as §5
Liver microsomes [26] = assay: Half life in human liver microsomes at 10 uM after 24 hrs by LC-MS analysis in absence of UDPGA; format: ADME, Microsome; how it was run: as §3
[27] = Apparent volume of distribution in BALB/c mouse at 23 mg/kg, iv after 1 to 24 hrs by LC-MS/MS analysis; format: ADME, organism-based; parameters: dose 23 mg/kg, route intravenous; settings: in vivo, read-out: Vd(app); how it was run: as §2
[28] = AUC in BALB/c mouse at 23 mg/kg, iv after 1 to 24 hrs by LC-MS/MS analysis; format: ADME, organism-based; parameters: dose 23 mg/kg, route intravenous; settings: plasma; how it was run: as §2
[29] = Half life in human liver S9 fraction at 10 uM after 24 hrs by LC-MS analysis in presence of UDPGA; format: ADME, subcellular; settings: s9, 24 h; how it was run: as §3
[30] = AUC in BALB/c mouse at 23 mg/kg, ip after 1 to 24 hrs by LC-MS/MS analysis; format: ADME, organism-based; parameters: dose 23 mg/kg, route intraperitoneal; settings: plasma; how it was run: as §2
[31] = Metabolic stability in human Liver S9 fraction assessed as formation of metabolite M5 at 10 uM by LC-MS analysis in presence of UDPGA; format: ADME, subcellular; settings: s9, 10 µM; how it was run: as §1
Mus musculus [32] = assay: Drug absorption rate constant in BALB/c mouse at 23 mg/kg, ip after 1 to 24 hrs by LC-MS/MS analysis; format: ADME, organism-based; parameters: dose 23 mg/kg, route intraperitoneal; settings: in vivo; how it was run: as §2
Plasmodium yoelii = assay: Antimalarial activity against Plasmodium yoelii infected in Swiss Webster mouse assessed as decrease in parasite load at 10 mg/kg, ip qd administered on day 2 to 5 by Hoechst 33342 staining-based FACS analysis relative to control; format: functional; parameters: scale not given: the % may be the effect or the level left; settings: route intraperitoneal
How it was run: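 Mice infected with Plasmodium yoelii, dosed once daily at 5 or 10 mg/kg. Vehicle-only injected mice served as controls. Parasitemia was measured by FACS, including 24 h after the first dose, after the second dose, and at the end of the four-day trial.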

[33] = Tmax in BALB/c mouse at 23 mg/kg, ip after 1 to 24 hrs by LC-MS/MS analysis; format: ADME, organism-based; parameters: dose 23 mg/kg, route intraperitoneal; settings: in vivo; how it was run: as §2
Serum = assay: Metabolic stability in mouse serum at 150 uM after 24 hrs by HPLC analysis; format: ADME, cell-free; how it was run: as §4
[34] = Metabolic stability in human liver cytosolic subcellular fraction at 10 uM after 4 hrs by LC-MS analysis; format: ADME; settings: cytosol
Liver microsomes [35] = assay: Metabolic stability in human liver microsomes assessed as formation of metabolite M4 at 10 uM by LC-MS analysis in presence of NADPH and absence of UDPGA; format: ADME, Microsome; how it was run: as §1
Liver [36] = assay: Half life in human liver S9 fraction at 10 uM after 24 hrs by LC-MS analysis; format: ADME, subcellular; settings: s9, 24 h; how it was run: as §3
Liver microsomes [37] = assay: Metabolic stability in human liver microsomes assessed as formation of metabolite M3 at 10 uM by LC-MS analysis in presence of NADPH and absence of UDPGA; format: ADME, Microsome; how it was run: as §1
[38] = Cmax in BALB/c mouse at 23 mg/kg, ip after 1 to 24 hrs by LC-MS/MS analysis; format: ADME, organism-based; parameters: dose 23 mg/kg, route intraperitoneal; settings: in vivo; how it was run: as §2
[39] = Metabolic stability in human liver S9 fraction assessed as formation of metabolite M1 at 10 uM by LC-MS analysis in presence of NADPH and absence of UDPGA; format: ADME, subcellular; settings: s9, 10 µM; how it was run: as §1
[40] = Drug metabolism in human liver S9 fraction at 10 uM after 24 hrs by LC-MS analysis; format: ADME, subcellular; settings: read-out: Drug metabolism; how it was run: as §3

`CC(=O)Oc1ccc2cc1CC1=C(C)CC[C@H](Br)[C@@]1(C)CC[C@@H](Br)[C@@](C)(O)CC[C@@H](C(C)(C)Br)OC2=O` gave an IC50 (Plasmodium falciparum [1]) of 241 nM.
With `C[C@H]1Cc2c([nH]c3cc(Cl)c(F)cc23)[C@@]2(N1)C(=O)Nc1ccc(Cl)cc12` [CIPARGAMIN] the Activity (Plasmodium berghei) was 99%.
Work on `CCN(CC)CCCC(C)Nc1ccnc2cc(Cl)ccc12` (centres undefined) [CHLOROQUINE] yielded a CL/F [2] of 17 mL/min/kg.
For `CC(=O)OC[C@@H]1CC[C@]2(C)C(C)=CC(=O)C[C@H]2[C@]1(C)CCC1=CCOC1=O`, the Activity (Plasmodium falciparum [3]) was 45% and the IC50 (Plasmodium falciparum [4]) was 8800 nM.
In the case of `CC1=C2Cc3cc(ccc3O)C(=O)O[C@H](C(C)(C)Br)CC[C@](C)(O)[C@H](Br)CC[C@]2(C)[C@@H](Br)CC1`, the Stability (Liver microsomes [5]) is reported as “Unstable”, the k el [6] is reported as 0.000258 s⁻¹ and the metabolised at 24 h, 10 µM [7] is reported as 61%. For the same compound, the clearance [8] was 16 mL/min/kg, the Stability (Liver microsomes [9]) was “Unstable” and the t1/2 (Liver microsomes [10]) was 6.6 h. For the same compound, the Stability [11] was “Unstable”, the metabolised at 48 h, 150 µM [12] was 27% and the remaining at 24 h, 10 µM [13] was 15.3%. The Stability [14] was “Unstable”, the Drug metabolism [15] was 21% and the C0 [16] was 24000 ng/mL. For the same compound, the Stability [17] was “Stable”, the Stability [18] was “Unstable” and the half-life [19] was 0.75 h. For the same compound, the IC50 (Plasmodium falciparum [20]) was 377 nM, the CLint (Liver microsomes [21]) was 0.72 mL/min/kg and the Stability (Liver [22]) was “Stable”. The Activity (Mus musculus [23]) was “Non-toxic”, the Stability (Liver microsomes [24]) was “Unstable” and the Stability (Liver microsomes [25]) was “Stable”. It also gave a t1/2 (Liver microsomes [26]) of 14 h, a Vd [27] of 0.95 L/kg and an AUC [28] of 26000 ng·h/mL. The t1/2 [29] was 9.5 h, the AUC [30] was 20000 ng·h/mL and the Stability [31] was “Unstable”. For the same compound, the IC50 (Plasmodium falciparum [1]) was 499 nM, the ka (Mus musculus [32]) was 0.24 h⁻¹ and the Activity (Plasmodium yoelii) was 47%. The Tmax [33] was 1.5 h, the Stability (Serum) was “Stable” and the Stability [34] was “Stable”. For the same compound, the Stability (Liver microsomes [35]) was “Unstable”, the t1/2 (Liver [36]) was 20 h and the Stability (Liver microsomes [37]) was “Unstable”. The Cmax [38] was 5800 ng/mL, the Stability [39] was “Unstable” and the metabolised at 24 h, 10 µM [40] was 55%.
